PMC5395284 (Journal of Experimental Pharmacology, 2017)

Key:
[1] = assay type: in vivo, Wistar rat
[2] = assay type: in vivo, Wistar rat; remark: listed apart in the source
[3] = test system: Wistar rat brain; experiment: Brain neurotransmitter levels; assay type: in vivo; conditions: 4 weeks treatment
In short: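 Wistar rats on high-fat diet for up to 4 weeks, caged ≤6 per cage at 25°C±2°C. Groups: control, oral SSRI test compound 20 mg/kg b.w., statin test compound 40 mg/kg b.w., or both, for 4 weeks. Brain (100 mg) homogenized in 1 mL 0.1 M perchloric acid with 0.05% EDTA, centrifuged 18,000 rpm, 10 min, 4°C. Mean±SD, n=6; p<0.05 versus lipid control.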

[4] = test system: hyperlipidemic Wistar rats; experiment: Plasma lipid levels; assay type: in vivo, Wistar rat; conditions: 4 weeks treatment; for reduction in total cholesterol level: plasma, in comparison to lipid control
[5] = after 2-week dosing of FLX; cited from earlier work
[6] = STT+FLX compared to STT monotherapy
[7] = STT+FLX for 4 weeks compared to STT-alone treatment

SMILES	brain concentration of 5-hydroxytryptamine (5HT) ([3]; mean±SD, n=6) [µg/g]	effect on brain level of HIAA ([3]; versus control)	effect on plasma triglyceride level ([4]; versus lipid control)	reduction in total cholesterol level [4] [%]	increase in bioavailability [5] [fold]	further results
CCC(C)(C)C(=O)O[C@H]1C[C@@H](C)C=C2C=C[C@H](C)[C@H](CC[C@@H]3C[C@@H](O)CC(=O)O3)[C@H]21 [STT, simvastatin]	0.45 ± 0.14	unaffected	significant reduction	41.6		percentage increase in AUC0−t in brain [1, 6]: 79%; increase in AUC in plasma [2, 7]: 41.6%; increase in Cmax in plasma [2, 7]: 57.9%; effect on brain level of dopamine ([3]; versus control): unaffected; effect on plasma HDL level ([4]; versus lipid control): increase in plasma HDL level
COc1ccc2[nH]c([S+]([O-])Cc3ncc(C)c(OC)c3C)nc2c1 (stereo not drawn) [omeprazole]					7.1	
COc1ccc2c(c1)[C@]13CCCC[C@@H]1[C@H](C2)N(C)CC3 [dextromethorphan]					27	
CCC(C)(C)C(=O)O[C@H]1C[C@@H](C)C=C2C=C[C@H](C)[C@H](CC[C@@H](O)C[C@@H](O)CC(=O)O)[C@H]21 [STA, simvastatin acid]						reduction in bioavailability (AUC0−∞) in plasma [2, 6]: 36%
CNCCC(Oc1ccc(C(F)(F)F)cc1)c1ccccc1 (stereo not drawn) [FLX, fluoxetine]	0.62 ± 0.15	failed to alter	failed to produce any significant effect	16.3		accumulation in the brain relative to plasma ([1]; after multiple-dose administration): multifold higher; brain concentration of dopamine ([3]; mean±SD, n=6): 1.48 ± 0.14 µg/g
